{
  "source": "paper PMC9116722",
  "about": "(Cancer chemotherapy and pharmacology, 2022)",
  "experiment": "Adverse events",
  "type": "in vivo, human",
  "settings": "BRCAmut",
  "summary_of_the_method": "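Patients with germline BRCA-mutated cancers, or BRCA-wildtype TNBC or platinum-refractory ovarian cancer, took oral drug continuously twice daily in 28-day cycles. There were nine dose levels from 50 to 500 mg BID under 3+3 escalation, run separately per cohort after the first DLT. Toxicities were graded by CTCAE v4.0, with DLTs assessed during cycle 1.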",
  "data": [
    {"smiles": "C[C@]1(c2nc3c(C(N)=O)cccc3[nH]2)CCCN1", "note": "[veliparib]", "values": [
      {"measurement": "Anemia, Grade 3", "setting": "DL3 100/100 mg AM/PM", "value": "0 number of patients (%)"},
      {"measurement": "Anemia, Grade 4", "setting": "DL3 100/100 mg AM/PM", "value": "0 number of patients (%)"},
      {"measurement": "Any Grade 3/4 toxicity", "setting": "DL3 100/100 mg AM/PM", "value": "0 number of patients (%)"},
      {"measurement": "Any Grade 3 toxicity", "setting": "DL3 100/100 mg AM/PM", "value": "0 number of patients (%)"},
      {"measurement": "Any Grade 4 toxicity", "setting": "DL3 100/100 mg AM/PM", "value": "0 number of patients (%)"},
      {"measurement": "Appendicitis, Grade 3", "setting": "DL3 100/100 mg AM/PM", "value": "0 number of patients (%)"},
      {"measurement": "Aspartate aminotransferase increased, Grade 3", "setting": "DL3 100/100 mg AM/PM", "value": "0 number of patients (%)"},
      {"measurement": "Dehydration, Grade 3", "setting": "DL3 100/100 mg AM/PM", "value": "0 number of patients (%)"},
      {"measurement": "Dyspnea, Grade 4", "setting": "DL3 100/100 mg AM/PM", "value": "0 number of patients (%)"},
      {"measurement": "Fatigue, Grade 3", "setting": "DL3 100/100 mg AM/PM", "value": "0 number of patients (%)"},
      {"measurement": "Headache, Grade 3", "setting": "DL3 100/100 mg AM/PM", "value": "0 number of patients (%)"},
      {"measurement": "Hypophosphatemia, Grade 3", "setting": "DL3 100/100 mg AM/PM", "value": "0 number of patients (%)"},
      {"measurement": "Lymphocyte count decreased, Grade 3", "setting": "DL3 100/100 mg AM/PM", "value": "0 number of patients (%)"},
      {"measurement": "Lymphocyte count decreased, Grade 4", "setting": "DL3 100/100 mg AM/PM", "value": "0 number of patients (%)"},
      {"measurement": "Nausea, Grade 3", "setting": "DL3 100/100 mg AM/PM", "value": "0 number of patients (%)"},
      {"measurement": "Platelet count decreased, Grade 4", "setting": "DL3 100/100 mg AM/PM", "value": "0 number of patients (%)"},
      {"measurement": "Thromboembolic event, Grade 3", "setting": "DL3 100/100 mg AM/PM", "value": "0 number of patients (%)"},
      {"measurement": "Thromboembolic event, Grade 4", "setting": "DL3 100/100 mg AM/PM", "value": "0 number of patients (%)"},
      {"measurement": "Urinary tract infection, Grade 3", "setting": "DL3 100/100 mg AM/PM", "value": "0 number of patients (%)"},
      {"measurement": "Abdominal pain, Grade 3", "setting": "DL6 200/200 mg AM/PM", "value": "0 number of patients (%)"},
      {"measurement": "Alkaline phosphatase increased, Grade 3", "setting": "DL6 200/200 mg AM/PM", "value": "0 number of patients (%)"},
      {"measurement": "Anemia, Grade 3", "setting": "DL6 200/200 mg AM/PM", "value": "0 number of patients (%)"},
      {"measurement": "Anemia, Grade 4", "setting": "DL6 200/200 mg AM/PM", "value": "0 number of patients (%)"},
      {"measurement": "Any Grade 3/4 toxicity", "setting": "DL6 200/200 mg AM/PM", "value": "0 number of patients (%)"},
      {"measurement": "Any Grade 3 toxicity", "setting": "DL6 200/200 mg AM/PM", "value": "0 number of patients (%)"},
      {"measurement": "Any Grade 4 toxicity", "setting": "DL6 200/200 mg AM/PM", "value": "0 number of patients (%)"},
      {"measurement": "Appendicitis, Grade 3", "setting": "DL6 200/200 mg AM/PM", "value": "0 number of patients (%)"},
      {"measurement": "Aspartate aminotransferase increased, Grade 3", "setting": "DL6 200/200 mg AM/PM", "value": "0 number of patients (%)"},
      {"measurement": "Dehydration, Grade 3", "setting": "DL6 200/200 mg AM/PM", "value": "0 number of patients (%)"},
      {"measurement": "Dyspnea, Grade 4", "setting": "DL6 200/200 mg AM/PM", "value": "0 number of patients (%)"},
      {"measurement": "Fatigue, Grade 3", "setting": "DL6 200/200 mg AM/PM", "value": "0 number of patients (%)"},
      {"measurement": "Headache, Grade 3", "setting": "DL6 200/200 mg AM/PM", "value": "0 number of patients (%)"},
      {"measurement": "Hypophosphatemia, Grade 3", "setting": "DL6 200/200 mg AM/PM", "value": "0 number of patients (%)"},
      {"measurement": "Lymphocyte count decreased, Grade 3", "setting": "DL6 200/200 mg AM/PM", "value": "0 number of patients (%)"},
      {"measurement": "Lymphocyte count decreased, Grade 4", "setting": "DL6 200/200 mg AM/PM", "value": "0 number of patients (%)"},
      {"measurement": "Nausea, Grade 3", "setting": "DL6 200/200 mg AM/PM", "value": "0 number of patients (%)"},
      {"measurement": "Platelet count decreased, Grade 4", "setting": "DL6 200/200 mg AM/PM", "value": "0 number of patients (%)"},
      {"measurement": "Thromboembolic event, Grade 3", "setting": "DL6 200/200 mg AM/PM", "value": "0 number of patients (%)"},
      {"measurement": "Thromboembolic event, Grade 4", "setting": "DL6 200/200 mg AM/PM", "value": "0 number of patients (%)"},
      {"measurement": "Urinary tract infection, Grade 3", "setting": "DL6 200/200 mg AM/PM", "value": "0 number of patients (%)"},
      {"measurement": "Abdominal pain, Grade 3", "setting": "DL7 300/300 mg AM/PM", "value": "0 number of patients (%)"},
      {"measurement": "Alkaline phosphatase increased, Grade 3", "setting": "DL7 300/300 mg AM/PM", "value": "0 number of patients (%)"},
      {"measurement": "Anemia, Grade 3", "setting": "DL7 300/300 mg AM/PM", "value": "0 number of patients (%)"},
      {"measurement": "Anemia, Grade 4", "setting": "DL7 300/300 mg AM/PM", "value": "0 number of patients (%)"},
      {"measurement": "Any Grade 3/4 toxicity", "setting": "DL7 300/300 mg AM/PM", "value": "2 (33) number of patients (%)"},
      {"measurement": "Any Grade 3 toxicity", "setting": "DL7 300/300 mg AM/PM", "value": "2 (33) number of patients (%)"},
      {"measurement": "Any Grade 4 toxicity", "setting": "DL7 300/300 mg AM/PM", "value": "0 number of patients (%)"},
      {"measurement": "Appendicitis, Grade 3", "setting": "DL7 300/300 mg AM/PM", "value": "1 (17) number of patients (%)"},
      {"measurement": "Aspartate aminotransferase increased, Grade 3", "setting": "DL7 300/300 mg AM/PM", "value": "0 number of patients (%)"},
      {"measurement": "Dehydration, Grade 3", "setting": "DL7 300/300 mg AM/PM", "value": "0 number of patients (%)"},
      {"measurement": "Dyspnea, Grade 4", "setting": "DL7 300/300 mg AM/PM", "value": "0 number of patients (%)"},
      {"measurement": "Fatigue, Grade 3", "setting": "DL7 300/300 mg AM/PM", "value": "0 number of patients (%)"},
      {"measurement": "Headache, Grade 3", "setting": "DL7 300/300 mg AM/PM", "value": "1 (17) number of patients (%)"},
      {"measurement": "Hypophosphatemia, Grade 3", "setting": "DL7 300/300 mg AM/PM", "value": "0 number of patients (%)"},
      {"measurement": "Lymphocyte count decreased, Grade 3", "setting": "DL7 300/300 mg AM/PM", "value": "1 (17) number of patients (%)"},
      {"measurement": "Lymphocyte count decreased, Grade 4", "setting": "DL7 300/300 mg AM/PM", "value": "0 number of patients (%)"},
      {"measurement": "Nausea, Grade 3", "setting": "DL7 300/300 mg AM/PM", "value": "0 number of patients (%)"},
      {"measurement": "Platelet count decreased, Grade 4", "setting": "DL7 300/300 mg AM/PM", "value": "0 number of patients (%)"},
      {"measurement": "Thromboembolic event, Grade 3", "setting": "DL7 300/300 mg AM/PM", "value": "0 number of patients (%)"},
      {"measurement": "Thromboembolic event, Grade 4", "setting": "DL7 300/300 mg AM/PM", "value": "0 number of patients (%)"},
      {"measurement": "Urinary tract infection, Grade 3", "setting": "DL7 300/300 mg AM/PM", "value": "0 number of patients (%)"},
      {"measurement": "Abdominal pain, Grade 3", "setting": "DL8 400/400 mg AM/PM", "value": "2 (6) number of patients (%)"},
      {"measurement": "Alkaline phosphatase increased, Grade 3", "setting": "DL8 400/400 mg AM/PM", "value": "0 number of patients (%)"},
      {"measurement": "Anemia, Grade 3", "setting": "DL8 400/400 mg AM/PM", "value": "1 (3) number of patients (%)"},
      {"measurement": "Anemia, Grade 4", "setting": "DL8 400/400 mg AM/PM", "value": "0 number of patients (%)"},
      {"measurement": "Any Grade 3/4 toxicity", "setting": "DL8 400/400 mg AM/PM", "value": "11 (32) number of patients (%)"},
      {"measurement": "Any Grade 3 toxicity", "setting": "DL8 400/400 mg AM/PM", "value": "11 (32) number of patients (%)"},
      {"measurement": "Any Grade 4 toxicity", "setting": "DL8 400/400 mg AM/PM", "value": "1 (3) number of patients (%)"},
      {"measurement": "Appendicitis, Grade 3", "setting": "DL8 400/400 mg AM/PM", "value": "0 number of patients (%)"},
      {"measurement": "Aspartate aminotransferase increased, Grade 3", "setting": "DL8 400/400 mg AM/PM", "value": "0 number of patients (%)"},
      {"measurement": "Dehydration, Grade 3", "setting": "DL8 400/400 mg AM/PM", "value": "1 (3) number of patients (%)"},
      {"measurement": "Dyspnea, Grade 4", "setting": "DL8 400/400 mg AM/PM", "value": "0 number of patients (%)"},
      {"measurement": "Fatigue, Grade 3", "setting": "DL8 400/400 mg AM/PM", "value": "1 (3) number of patients (%)"},
      {"measurement": "Headache, Grade 3", "setting": "DL8 400/400 mg AM/PM", "value": "0 number of patients (%)"},
      {"measurement": "Hypophosphatemia, Grade 3", "setting": "DL8 400/400 mg AM/PM", "value": "1 (3) number of patients (%)"},
      {"measurement": "Lymphocyte count decreased, Grade 3", "setting": "DL8 400/400 mg AM/PM", "value": "7 (21) number of patients (%)"},
      {"measurement": "Lymphocyte count decreased, Grade 4", "setting": "DL8 400/400 mg AM/PM", "value": "1 (3) number of patients (%)"},
      {"measurement": "Nausea, Grade 3", "setting": "DL8 400/400 mg AM/PM", "value": "2 (6) number of patients (%)"},
      {"measurement": "Platelet count decreased, Grade 4", "setting": "DL8 400/400 mg AM/PM", "value": "0 number of patients (%)"},
      {"measurement": "Thromboembolic event, Grade 3", "setting": "DL8 400/400 mg AM/PM", "value": "2 (6) number of patients (%)"},
      {"measurement": "Thromboembolic event, Grade 4", "setting": "DL8 400/400 mg AM/PM", "value": "0 number of patients (%)"},
      {"measurement": "Urinary tract infection, Grade 3", "setting": "DL8 400/400 mg AM/PM", "value": "1 (3) number of patients (%)"},
      {"measurement": "Abdominal pain, Grade 3", "setting": "DL9 500/500 mg AM/PM", "value": "0 number of patients (%)"},
      {"measurement": "Alkaline phosphatase increased, Grade 3", "setting": "DL9 500/500 mg AM/PM", "value": "0 number of patients (%)"},
      {"measurement": "Anemia, Grade 3", "setting": "DL9 500/500 mg AM/PM", "value": "0 number of patients (%)"},
      {"measurement": "Anemia, Grade 4", "setting": "DL9 500/500 mg AM/PM", "value": "1 (14) number of patients (%)"},
      {"measurement": "Any Grade 3/4 toxicity", "setting": "DL9 500/500 mg AM/PM", "value": "2 (29) number of patients (%)"}
    ]}
  ]
}
